Measured values published in the array DNA melting data of Ke et al. (doi:10.1101/2024.01.08.574731).

Assays:
[1] = folding enthalpy; higher = less favourable; fluorescence melt of hairpins on a sequencing array, two-state fit; settings: sodium 0.088 M
Outline: (§1)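 Two-state fits, bootstrapped, provided melting temperature and folding enthalpy from Cy3 fluorescence normalised to pre-quench Cy3 and to control constructs. Library hairpins with annealed Cy3 and quencher oligos were imaged on a sequenced MiSeq flow cell in 50 mM Na-HEPES pH 8.0, 25 mM NaCl, at 2.5 °C intervals up to 60 °C. Four replicates were combined with inverse-variance weighting. A 9.35 °C upward shift was applied to fitted temperatures to match UV melts.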

[2] = melting temperature; fluorescence melt of hairpins on a sequencing array, two-state fit, raised by 9.35 °C to match UV melts; settings: sodium 0.088 M
Outline: as §1

Sequence | folding enthalpy [1] [kcal/mol] | Tm [2] [°C]
GCGTTGTAACGC ((((....)))) | -27.4 | 56.8
GTTCGTGGAAACATGGAC ((.(.((....)).).)) | -16.1 | 34.7
GATCGGGGTGCCGATC ((((((....)))))) | -52.3 | 59.3
GTTCTTGAAAAAGAAC ((((((....)))))) | -34.2 | 46.9
GGTCTAGGAAACTAGGCC ((.((((....)))).)) | -46.1 | 51.1
GCGGTCGAAAGACAGCGC ((((((....)))..))) | -27.7 | 69.2
GATCGGCCGAAAGGCATC (((..(((....)))))) | -6.97 | 26.9
CGGTGACGGAAACGTCCG (((..(((....)))))) | -12 | 44.3
GTTACCGGAAACGGTGAC ((.((((....)))).)) | -30.4 | 51.2
GATCTGAGATCAGATC ((((((....)))))) | -36.1 | 49.2
GCATGAGGAAACTTGTGC (((..((....))..))) | -26.6 | 35.9
GATCATTAAGATGATC ((((((....)))))) | -34.8 | 46.4
GCTAGCTCGAAAGAGAGC (((..(((....)))))) | -12.2 | 30.4
GCTCGGCGAAAGCTAAGC (((..((....))..))) | -15.8 | 44.4
GCGCCGCGAAAGCTACGC (((..((....))..))) | -20.9 | 53.5
GATCGGTGTTCCGATC ((((((....)))))) | -41.3 | 58.6
GTGGGAGGAAACCCCCAC (((((.(....).))))) | -38.8 | 50.3
GGCGATGGAAACATCGTC (.(((((....))))).) | -45.8 | 56.5
GGACGGCGAAAGCCATCC (((.(((....))).))) | -23.7 | 50
GGGCGTTCGAAAGAACCC (((..(((....)))))) | -19.9 | 50.3
GCGTTGCGAAAGCCAAGC ((.(.((....)).).)) | -21.3 | 46.9
GGGCTCGAAAGAGTGCCC ((((((....)))..))) | -34.1 | 51.3
GCGAGTGGAAACACTCAC (.(((((....))))).) | -14 | 45.7

Sequence | folding enthalpy [1] [kcal/mol] | Tm [2] [°C]
GTAGCACCGAAAGGTTAC (((..(((....)))))) | -8.52 | 29.2
GACTACGAAAGTATAGTC ((((((....)))..))) | -23.3 | 36.8
GCCCAGCGAAAGCTTTGC ((..(((....)))..)) | -7.49 | 37.6
GATCTAGGAGTAGATC ((((((....)))))) | -30.2 | 40.4
GTAGTACCGAAAGGTTAC (((..(((....)))))) | -11.1 | 29.8
GGGTGCCGAAAGGCCCC (((.(((....)))))) | -21.8 | 67.2
GATTACGGAAACGTAACC (.(((((....))))).) | -16.6 | 33.8
CCCCTGAAAAGGGG (((((....))))) | -25.4 | 57.2
CGCGGACGTTTCCGCG ((((((....)))))) | -31.9 | 69.2
GGGCGACGAAAGTCCCCC (((.(((....))).))) | -31.2 | 55.7
GATCCGGCGGCGGATC ((((((....)))))) | -41.5 | 58.7
GCTTAAACGAAAGTTAGC (((..(((....)))))) | -16.2 | 33.9
GTCATCGAAAGATGCGAC ((((((....)))..))) | -19.8 | 46.1
GACGACGAAAGTCTAGTC ((((((....)))..))) | -23.8 | 41.8
GATCAAAAGGTTGATC ((((((....)))))) | -23.9 | 36.1
GGACCCGGAAACGAGCCC ((.(.((....)).).)) | -16 | 30.2
GATCTCGATAGAGATC ((((((....)))))) | -36 | 66.8
GATCTCGGGTGAGATC ((((((....)))))) | -30 | 52.2
GACACGGGAAACCGTATC ((.((((....)))).)) | -14.5 | 35.2
ACTCAGAAATGAGT (((((....))))) | -22 | 36.7
GTTTATGGAAACGTAAAC (((((.(....).))))) | -30 | 37.5
GCGCGGCGAAAGCGGGGC ((.(.((....)).).)) | -27.7 | 64.4
GCTAAGCGAAAGCATTGC ((.(.((....)).).)) | -19.9 | 36.2

Sequence | folding enthalpy [1] [kcal/mol] | Tm [2] [°C]
GCGCTCGAAAGAGACCGC ((((((....)))..))) | -21.8 | 44.9
GCGTCGCGAAAGCCAGGC ((.(.((....)).).)) | -10.6 | 33.8
GGAGACGGAAACGTTTCC (((.(((....))).))) | -30.3 | 49.5
GTCTGATCGAAAGATGAC (((..(((....)))))) | -19.8 | 30.1
GCTATGCGAAAGCACAGC (((.(((....))).))) | -39.7 | 48.7
GCAATGCGAAAGCCGTGC (((..((....))..))) | -20.4 | 35.4
GAGGAGCCGAAAGGCCTC (((..(((....)))))) | -11.5 | 41.9
GTCCCTCGAAAGAGCGAC (((.(((....))).))) | -26.8 | 40.1
GATCGGCGCCCGATC ((((((...)))))) | -36.4 | 56.8
GTAGTGAAAACTAC (((((....))))) | -22.3 | 45.1
GCTAGGCGAAAGCGAAGC (((..((....))..))) | -15.8 | 35.3
GTCTGGGCGAAAGCCGAC (((..(((....)))))) | -14.6 | 44.4
GGGGAGTCGAAAGACCCC (((..(((....)))))) | -29.2 | 54.7
GATGGCGGAAACGCTATC (((.(((....))).))) | -27.2 | 52
GGAGTAGGAAACTGCTTC (.((.((....)).)).) | -32.7 | 41.4
GATCAAATGGTTGATC ((((((....)))))) | -28.5 | 39.6
GCAAGGCGAAAGCCGTGC (((.(((....))).))) | -22.8 | 68
GGATCACGAAAGTGGTCC (((.(((....))).))) | -33.7 | 60.4
GATCAGACAGCTGATC ((((((....)))))) | -32 | 45.3
GCGAGCGAAAGCTGGCGC ((((((....)))..))) | -25 | 68.7
GATCGTAGCGACGATC ((((((....)))))) | -38.9 | 54.9
GCCTCAGAAATGAGGC ((((((....)))))) | -30.8 | 62.5
GATCGAGGAAACCCGATC (((((.(....).))))) | -33.1 | 47.8

Sequence | folding enthalpy [1] [kcal/mol] | Tm [2] [°C]
GTGGTCGGAAACGGCTAC ((.(.((....)).).)) | -25.8 | 44.5
GCTCCAGGAAACCGGAGC (((((.(....).))))) | -40.5 | 54.3
GATCCTGACAGGATC ((((((...)))))) | -38.9 | 55.7
GATCACCTTGTGATC ((((((...)))))) | -40.9 | 58.8
GTGACCCCGAAAGGGCAC (((..(((....)))))) | -24.9 | 50.8
GGTGCGGGAAACCACACC ((((.((....)).)))) | -54.3 | 51.1
GCTGGGCCGAAAGGCAGC (((..(((....)))))) | -13.3 | 48.5
GGTTGTCCGAAAGGAACC (((..(((....)))))) | -14.5 | 31.2
GCGGTCCCCGC ((((...)))) | -18 | 67.5
GGTACCCGAAAGGGCACC (((.(((....))).))) | -32.3 | 55.6
GGCAAAGCGAAAGCTGCC (((..(((....)))))) | -31.3 | 58.5
GGACAGGGAAACCCGTCC ((((.((....)).)))) | -34.1 | 50.8
GCCGCCGGAAACAGCGGC (((((.(....).))))) | -37.4 | 66.4
GTAAGGGGAAACCCCTAC (((.(((....))).))) | -16.9 | 39
GCTCTCCGAAAGGAAAGC (((.(((....))).))) | -28.4 | 46.5
GCATAGCGAAAGCAAAGC ((.(.((....)).).)) | -9.49 | 32
GGGAACGGAAACGTCCCC (((.(((....))).))) | -30.7 | 50.2
GATCACACTGTGATC ((((((...)))))) | -41.8 | 55.6
GATCGAAATCTCGATC ((((((....)))))) | -32.7 | 48.7
GCCATGCGAAAGCTTAGC ((.(.((....)).).)) | -13.1 | 28
GAGACGGGAAACCGTTTC ((.((((....)))).)) | -23.4 | 45.8
GGGTTGGGAAACCAACCC (((((((....))))))) | -32.3 | 69.3
GCTCACGGAAACGTAAGC (((.(((....))).))) | -27.3 | 41.8
